The test system of data set [1] is Mus musculus. In words: Anti-inflammatory activity against croton oil induced ear edema Swiss mouse model assessed as edema inhibition at 1.00 mg per ear, TOP measured after 6 hrs relative to control. The data set is classed as functional. The procedure, abridged:
(§1)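 Male Swiss mice (20–30 g), n=7/group. Croton oil (200 µg/ear in 70% acetone) applied to the inner left ear, with vehicle alone on the right ear. Treatments in 20 µL 70% acetone were then applied topically to the left ear at 0.625 or 1.25 mg/ear, or 1 mg/ear for the reference drug. After 6 h, 6.0 mm ear disks were weighed and % edema inhibition calculated.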

In data set [2] the test system is Mus musculus. The data set can be described thus: Anti-inflammatory activity against croton oil induced ear edema Swiss mouse model assessed as edema inhibition at 0.625 mg per ear, TOP measured after 6 hrs relative to control. Format: functional. The procedure, abridged: as §1
For data set [3], the system named is Mus musculus. The data set can be described thus: Anti-inflammatory activity against croton oil induced ear edema Swiss mouse model assessed as edema inhibition at 1.25 mg per ear, TOP measured after 6 hrs relative to control. The data set is classed as functional. The procedure, abridged: as §1
Data set [4] in a line: Cytotoxicity against mouse L929 cells assessed as reduction in cell viability incubated for 72 hrs by MTT assay. The data set is classed as toxicity, cell-based. An outline of the steps:
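Fibroblasts (CCL-1) were seeded at 2.5 × 10^5 cells/mL in DMEM + 10% FBS and grown 24 h at 37 °C, 5% CO2 to confluence. They were exposed to 100–1000 µM compound for 72 h, then given MTT (2 mg/mL) for 4 h. Formazan was dissolved in DMSO and read at 492 nm. Viability relative to control gave CC50.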

Data set [5] concerns the target T1, Prostaglandin G/H synthase 2 (Homo sapiens) (UniProt P35354).
T1 sequence (whole entry): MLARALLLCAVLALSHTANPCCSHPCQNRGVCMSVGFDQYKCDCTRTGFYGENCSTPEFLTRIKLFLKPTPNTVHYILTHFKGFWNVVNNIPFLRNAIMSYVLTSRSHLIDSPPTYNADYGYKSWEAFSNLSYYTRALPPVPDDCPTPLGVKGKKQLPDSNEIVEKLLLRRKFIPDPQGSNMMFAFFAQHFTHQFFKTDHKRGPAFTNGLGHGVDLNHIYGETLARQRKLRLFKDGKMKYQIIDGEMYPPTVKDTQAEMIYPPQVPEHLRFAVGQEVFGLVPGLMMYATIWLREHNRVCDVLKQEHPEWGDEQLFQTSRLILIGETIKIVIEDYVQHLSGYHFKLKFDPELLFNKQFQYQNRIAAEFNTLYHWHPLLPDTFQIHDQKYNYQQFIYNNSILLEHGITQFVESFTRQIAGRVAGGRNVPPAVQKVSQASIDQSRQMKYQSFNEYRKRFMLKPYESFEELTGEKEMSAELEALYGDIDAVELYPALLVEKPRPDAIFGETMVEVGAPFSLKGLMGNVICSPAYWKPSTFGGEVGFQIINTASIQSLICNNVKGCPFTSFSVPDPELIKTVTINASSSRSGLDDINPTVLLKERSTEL
The data set can be described thus: Inhibition of human recombinant COX-2 at 31.25 uM by microplate reader analysis relative to control. An outline of the steps:
(§2)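 Kit-based cyclooxygenase inhibitor screen using human recombinant COX-2 or ovine COX-1, run per the manufacturer's procedure. Compound was tested at 1.95 and 31.25 µM. Absorbance was read at 405 nm. % inhibition was derived from %B/B0 on a standard curve.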

Data set [6] has as its target T2, Prostaglandin G/H synthase 1 (Ovis aries) (UniProt P05979).
T2 sequence (whole entry): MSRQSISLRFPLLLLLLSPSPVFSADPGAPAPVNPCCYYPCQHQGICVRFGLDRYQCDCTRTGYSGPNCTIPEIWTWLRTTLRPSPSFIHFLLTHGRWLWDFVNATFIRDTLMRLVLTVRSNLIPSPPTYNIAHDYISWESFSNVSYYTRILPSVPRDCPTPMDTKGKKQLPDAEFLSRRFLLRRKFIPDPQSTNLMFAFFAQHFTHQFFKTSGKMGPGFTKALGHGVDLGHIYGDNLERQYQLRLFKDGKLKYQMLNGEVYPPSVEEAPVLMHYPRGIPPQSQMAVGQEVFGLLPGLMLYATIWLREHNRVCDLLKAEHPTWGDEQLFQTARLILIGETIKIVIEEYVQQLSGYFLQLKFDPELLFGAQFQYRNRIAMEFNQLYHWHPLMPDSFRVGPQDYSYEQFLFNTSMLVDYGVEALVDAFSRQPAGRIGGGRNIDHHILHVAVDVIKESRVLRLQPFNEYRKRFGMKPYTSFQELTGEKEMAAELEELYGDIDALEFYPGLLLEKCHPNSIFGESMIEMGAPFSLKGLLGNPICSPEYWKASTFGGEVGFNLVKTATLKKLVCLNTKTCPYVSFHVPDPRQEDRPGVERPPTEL
The data set can be described thus: Inhibition of ovine COX-1 at 1.95 uM by microplate reader analysis relative to control. The procedure, abridged:
as §2

In data set [7] the target is T2, Prostaglandin G/H synthase 1 (Ovis aries). In words: Inhibition of ovine COX-1 at 31.25 uM by microplate reader analysis relative to control. An outline of the steps:
as §2

Data set [8] deals with T1, Prostaglandin G/H synthase 2 (Homo sapiens). The data set can be described thus: Inhibition of human recombinant COX-2 at 1.95 uM by microplate reader analysis relative to control. The procedure, abridged: as §2

On to `COc1ccc2c(c1)c(CC(=O)O)c(C)n2C(=O)c1ccc(Cl)cc1` [INDOMETHACIN], for which the “inhibition (INH)” value in the data set with Mus musculus [1] amounted to 98.2%.

Regarding `CCOC(=O)c1cc2c(-c3ccc([N+](=O)[O-])cc3)n[nH]c(=O)c2[nH]c1=O`, the “inhibition (INH)” value in the data set on Mus musculus [2] came out at 64.2%.

With `O=C(O)c1cc2c(-c3ccc([N+](=O)[O-])cc3)n[nH]c(=O)c2[nH]c1=O`, the “inhibition (INH)” value in the data set on Mus musculus [2] came to 63.2%; in the data set with Mus musculus [3] it was 56.2%.

`N#Cc1cc2c(-c3ccc([N+](=O)[O-])cc3)nn(-c3ccccc3)c(=O)c2[nH]c1=O`: the “inhibition (INH)” value in the data set on Mus musculus [3] was determined as 78.5%.

`O=C(O)c1cc2c(-c3ccc(Cl)cc3)n[nH]c(=O)c2[nH]c1=O`: the results for the “inhibition (INH)” value in the data set on Mus musculus [2] and with Mus musculus [3] were 65.9% and 75.2%, respectively.

Take `N#Cc1cc2c(-c3ccc(Cl)cc3)nn(-c3ccccc3)c(=O)c2[nH]c1=O`: the 50% inhibitory concentration (IC50) at 72 h in data set [4] is 249 µM. Moreover, the “inhibition (INH)” value with Mus musculus [2] is on record as 62.8%; in the data set with Mus musculus [3], 81.8%. The inhibition in data set [5] stood at 40.3%; in data set [6] it was 22.1%; in data set [7] it was 30.6%; in data set [8], 20.2%.

Consider `N#Cc1cc2c(-c3ccc(Cl)cc3)n[nH]c(=O)c2[nH]c1=O`, for which the figures for the “inhibition (INH)” value in the data set on Mus musculus [2] and in the data set with Mus musculus [3] were 49% and 50.4%, respectively.

The values above are taken from ChEMBL document CHEMBL5335836, “Discovery of a new pyrido[2,3-d]pyridazine-2,8-dione derivative as a potential anti-inflammatory agent through COX-1/COX-2 dual inhibition” (RSC Med Chem, 2024).
